The test system of data set [1] is KB. The data set is described as follows: Cytotoxicity against human KB cells. The format is functional, cell-based.
In data set [2] the test system is Col2. The data set is described as follows: Cytotoxicity against human Col2 cells. It is filed as functional, cell-based.
In data set [3] the test system is Mus musculus. The data set is described as follows: Toxicity in athymic NCr nu/nu mouse implanted with human Col2 cells at subcutaneous compartment assessed as body weight loss at 25 mg/kg, ip administered once daily after 3 to 6 days of fiber implantation measured on day 7 by hollow fiber assay. It is filed as organism-based. Set-up: dose 25 mg/kg. Conditions: in vivo, sc. In short, it runs like this:
(§1)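 Female athymic NCr nu/nu mice carried i.p. and s.c. hollow fibers with KB, Col-2 or hTERT-RPE1 cells. They received the PVP-coprecipitated compound in PBS at 6.25, 12.5 or 25 mg/kg i.p. once daily on days 3–6 after implantation. Toxicity was followed as body weight, recorded daily.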

The subject of data set [4] is Mus musculus. The data set is described as follows: Toxicity in athymic NCr nu/nu mouse implanted with human telomerase […] RPE1 cells at subcutaneous compartment assessed as body weight loss at 25 mg/kg, ip administered once daily after 3 to 6 days of fiber implantation measured on day 7 by hollow fiber assay. The format is organism-based. Set-up: dose 25 mg/kg. The following applies: in vivo, sc. In short, it runs like this:
as §1

In data set [5] the test system is KB. The data set is described as follows: Growth inhibition of human KB cells implanted at subcutaneous compartment of athymic NCr nu/nu mouse at 25 mg/kg, ip administered once daily after 3 to 6 days of fiber implantation measured on day 7 by hollow fiber assay. It is filed as functional. Conditions: sc, read-out: GI. The method, boiled down:
(§2)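 Hollow fibers carrying KB (7.5 × 10⁵ cells/mL), Col-2 (10⁶ cells/mL) or hTERT-RPE1 (2.5 × 10⁶ cells/mL) cells were implanted i.p. and s.c. in female athymic NCr nu/nu mice. Compound was coprecipitated with PVP (MW 360 000) and dissolved in PBS. Doses of 6.25, 12.5 or 25 mg/kg were given i.p. once daily on days 3–6 after implantation. Fiber cell growth inhibition was measured.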

Another data set deals with LNCaP. The data set is described as follows: Cytotoxicity against human LNCAP cells. It is filed as functional, cell-based.
Data set [6] concerns Mus musculus. The data set is described as follows: Toxicity in athymic NCr nu/nu mouse implanted with human Col2 cells at intraperitoneal compartment assessed as body weight loss at 25 mg/kg, ip administered once daily after 3 to 6 days of fiber implantation measured on day 7 by hollow fiber assay. It is filed as organism-based. More on the design: dose 25 mg/kg, route intraperitoneal. Conditions: in vivo. In short, it runs like this:
as §1

Data set [7] has as its system Mus musculus. The data set is described as follows: Toxicity in athymic NCr nu/nu mouse implanted with human KB cells at subcutaneous compartment assessed as body weight loss at 25 mg/kg, ip administered once daily after 3 to 6 days of fiber implantation measured on day 7 by hollow fiber assay. The following applies: in vivo, sc. The format is organism-based. More on the design: dose 25 mg/kg. The method, boiled down:
as §1

Data set [8] has as its system Mus musculus. The data set is described as follows: Toxicity in athymic NCr nu/nu mouse implanted with human KB cells at intraperitoneal compartment assessed as body weight loss at 25 mg/kg, ip administered once daily after 3 to 6 days of fiber implantation measured on day 7 by hollow fiber assay. It is filed as organism-based. More on the design: dose 25 mg/kg, route intraperitoneal. Conditions: in vivo. The method, boiled down: as §1

In data set [9] the test system is KB. The data set is described as follows: Growth inhibition of human KB cells implanted at intraperitoneal compartment of athymic NCr nu/nu mouse at 25 mg/kg, ip administered once daily after 3 to 6 days of fiber implantation measured on day 7 by hollow fiber assay. It is filed as functional. Conditions: read-out: GI. In short, it runs like this:
as §2

The test system of data set [10] is Col2. The data set is described as follows: Growth inhibition of human Col2 cells implanted at intraperitoneal compartment of athymic NCr nu/nu mouse at 25 mg/kg, ip administered once daily after 3 to 6 days of fiber implantation measured on day 7 by hollow fiber assay. It is filed as functional. The following applies: read-out: GI. In short, it runs like this: as §2

The nature of data set [11]: Growth inhibition of human telomerase […] RPE1 cells implanted at subcutaneous compartment of athymic NCr nu/nu mouse at 25 mg/kg, ip administered once daily after 3 to 6 days of fiber implantation measured on day 7 by hollow fiber assay. The format is functional, TERT-RPE1. Conditions: RPE-1, sc, read-out: GI. In short, it runs like this:
as §2

The test system of data set [12] is Col2. The data set is described as follows: Growth inhibition of human Col2 cells implanted at subcutaneous compartment of athymic NCr nu/nu mouse at 25 mg/kg, ip administered once daily after 3 to 6 days of fiber implantation measured on day 7 by hollow fiber assay. The format is functional. The following applies: Col2, sc, read-out: GI. The method, boiled down: as §2

Data set [13] can be described thus: Growth inhibition of human telomerase […] RPE1 cells implanted at intraperitoneal compartment of athymic NCr nu/nu mouse at 25 mg/kg, ip administered once daily after 3 to 6 days of fiber implantation measured on day 7 by hollow fiber assay. Conditions: RPE-1, ip, read-out: GI. The format is functional, TERT-RPE1. In short, it runs like this: as §2
Data set [14] deals with Mus musculus. The data set is described as follows: Toxicity in athymic NCr nu/nu mouse implanted with human telomerase […] RPE1 cells at intraperitoneal compartment assessed as body weight loss at 25 mg/kg, ip administered once daily after 3 to 6 days of fiber implantation measured on day 7 by hollow fiber assay. The following applies: in vivo. Set-up: dose 25 mg/kg, route intraperitoneal. The format is organism-based. The method, boiled down: as §1

In brackets after ≈: the same amount, converted by molar mass. Activity calls are given as the source filed them. No cut-off for these calls is given here.

Take `COc1ccc2c(c1)O[C@@H]1c3ccc(O)cc3OC[C@H]21`: in the data set with KB [1], it took 2.4 mg/L (≈ 8.88 µM) to reach a half-maximal effect (EC50).
Consider `COc1ccc(-c2coc3cc(O)ccc3c2=O)cc1`, for which the outcome with KB [1] was inactive.
On to `Oc1ccc2c(c1)OC[C@@H]1c3cc4c(cc3O[C@H]21)OCO4`, for which the outcome in the data set on KB [1] was inactive.
As to `COc1c(O)cc(C/C=C/c2ccccc2)c(OC)c1O` [MACHARISTOL], the EC50 was 3 mg/L (≈ 10.5 µM) in the data set with Col2 [2], 1.7 mg/L (≈ 5.94 µM) with KB [1] and 2.4 mg/L (≈ 8.38 µM) with LNCaP. In addition, the Activity entry in the data set with Mus musculus [3], in the data set on Mus musculus [4], in the data set on Mus musculus [6], with Mus musculus [7], in the data set with Mus musculus [8] and in the data set on Mus musculus [14] was “Non-toxic” each time. In addition, the inhibition in vivo at 25 mg/kg with KB [5] stood at 0%; with KB [9] it was 23%; in the data set on Col2 [10] it was 35%; in data set [11] it was 45%; with Col2 [12] it was 35%; in data set [13], 31%.

As usually defined, the EC50 is the concentration at which the effect is half-maximal. Low readings indicate higher potency in that assay, high ones lower potency in that assay.

These data come from ChEMBL document CHEMBL1156385, “Macharistol, a new cytotoxic cinnamylphenol from the stems of Machaerium aristulatum” (J Nat Prod, 2001).
